Results as given in ChEMBL document CHEMBL1140069, “In vitro antifungal activity of polyfunctionalized 2-(hetero)arylquinolines prepared through imino Diels-Alder reactions” (2008).
Converted amounts (≈) assume the structure as drawn.

What was measured:
Assay type in all cases: functional
Candida parapsilosis = assay: Antimicrobial activity against Candida parapsilosis C124 isolate at 6.25 ug/ml after 24 hrs; details: Lodderomyces parapsilosis
How it was run: (§1)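 Percent growth inhibition in 96-well microplates. Compound stocks in DMSO (≤2%) were diluted in RPMI-1640 to final 100–6.25 µg/mL, and 100 µL inoculum was added (final 200 µL). Controls were a growth well (inoculum with matching DMSO, no compound) and a sterility well (no inoculum). Inhibition was calculated against growth and sterility wells.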

Pichia kudriavzevii = assay: Antimicrobial activity against Candida krusei C117 isolate at 6.25 ug/ml after 24 hrs; how it was run: as §1
Cryptococcus neoformans [1] = assay: Antimicrobial activity against Cryptococcus neoformans IM 00319 isolate at 6.25 ug/ml after 48 hrs; how it was run: as §1
Candida tropicalis = assay: Antimicrobial activity against Candida tropicalis C131 isolate at 6.25 ug/ml after 24 hrs; how it was run: as §1
Cryptococcus neoformans [2] = assay: Antimicrobial activity against Cryptococcus neoformans IM 052470 isolate at 6.25 ug/ml after 48 hrs; how it was run: as §1
Cryptococcus neoformans [3] = assay: Antimicrobial activity against Cryptococcus neoformans ATCC 32264 at 6.25 ug/ml after 48 hrs; details: ATCC 32264, 48 h; how it was run: as §1
Cryptococcus neoformans [4] = assay: Antimicrobial activity against Cryptococcus neoformans IM 972751 isolate at 6.25 ug/ml after 48 hrs
How it was run: (§2)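 Clinical Cryptococcus isolates kept on Sabouraud-dextrose agar slopes; inoculum 1–5 × 10³ CFU/mL. Quinoline DMSO stocks were diluted in RPMI-1640 to final 100–6.25 µg/mL, with DMSO ≤2%. An equal volume of inoculum was added (200 µL per well). Run in triplicate.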

Candida albicans [5] = assay: Antimicrobial activity against Candida albicans C127 isolate at 6.25 ug/ml after 24 hrs; details: C127, 24 h
How it was run: (§3)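 Growth-inhibition microplate test. Strains are grown on Sabouraud-chloramphenicol agar for 48 h at 30 °C, and inoculum is added to RPMI-1640 containing compound at a final 100–6.25, with DMSO ≤2%. Each strain has a growth control (same DMSO, no compound) and a sterility control.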

Cryptococcus neoformans [6] = assay: Antimicrobial activity against Cryptococcus neoformans IM 983040 isolate at 6.25 ug/ml after 48 hrs; how it was run: as §2
Candida albicans [7] = assay: Antimicrobial activity against Candida albicans C128 isolate at 6.25 ug/ml after 24 hrs; how it was run: as §3
Cryptococcus neoformans [8] = assay: Antimicrobial activity against Cryptococcus neoformans IM 961951 isolate at 6.25 ug/ml after 48 hrs; how it was run: as §2
Cryptococcus neoformans [9] = assay: Antimicrobial activity against Cryptococcus neoformans IM 983036 isolate at 6.25 ug/ml after 48 hrs; how it was run: as §2
Candida albicans [10] = assay: Antimicrobial activity against Candida albicans ATCC 10231 at 6.25 ug/ml after 24 hrs; details: ATCC 10231, 24 h; how it was run: as §3
Cryptococcus neoformans [11] = assay: Antimicrobial activity against Cryptococcus neoformans IM 031631 isolate at 6.25 ug/ml after 48 hrs; how it was run: as §1
Candida albicans [12] = assay: Antifungal activity against Candida albicans ATCC 10231 after 48 hrs by broth microdilution technique; details: ATCC 10231, 48 h
How it was run: (§4)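 CLSI broth microdilution: M-27 A2 for yeasts and M-38 A for filamentous fungi. Medium is RPMI-1640 buffered to pH 7.0 with MOPS. Compound is diluted twofold from 250 to 0.98, final DMSO ≤2%. Inoculum is 1–5 × 10³ CFU/mL. Plates are incubated at 35 °C in a moist, dark chamber and read visually at 48 h. MIC100 is the lowest concentration giving total growth inhibition versus drug-free control.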

Aspergillus flavus = assay: Antifungal activity against Aspergillus flavus ATCC 9170 after 48 hrs by broth microdilution technique; details: ATCC 9170, 48 h; how it was run: as §4
Cryptococcus neoformans [13] = assay: Antifungal activity against Cryptococcus neoformans ATCC 32264 after 48 hrs by broth microdilution technique; details: ATCC 32264, 48 h; how it was run: as §4
Nakaseomyces glabratus = assay: Antimicrobial activity against Candida glabrata C115 isolate at 6.25 ug/ml after 24 hrs; how it was run: as §1
Candida albicans [14] = assay: Antimicrobial activity against Candida albicans C126 isolate at 6.25 ug/ml after 24 hrs; how it was run: as §3
Cryptococcus neoformans [15] = assay: Antimicrobial activity against Cryptococcus neoformans IM 972724 isolate at 6.25 ug/ml after 48 hrs; how it was run: as §2
Cryptococcus neoformans [16] = assay: Antimicrobial activity against Cryptococcus neoformans IM 031706 isolate at 6.25 ug/ml after 48 hrs; how it was run: as §1
Candida albicans [17] = assay: Antimicrobial activity against Candida albicans C130 isolate at 6.25 ug/ml after 24 hrs; how it was run: as §3
Saccharomyces cerevisiae = assay: Antifungal activity against Saccharomyces cerevisiae ATCC 9763 after 48 hrs by broth microdilution technique; details: ATCC 9763, 48 h; how it was run: as §4
Aspergillus fumigatus = assay: Antifungal activity against Aspergillus fumigatus ATTC 26934 after 48 hrs by broth microdilution technique; how it was run: as §4
Candida albicans [18] = assay: Antimicrobial activity against Candida albicans C129 isolate at 6.25 ug/ml after 24 hrs; how it was run: as §3
Aspergillus niger = assay: Antifungal activity against Aspergillus niger ATCC 9029 after 48 hrs by broth microdilution technique; details: ATCC 9029, 48 h; how it was run: as §4
Cryptococcus neoformans [19] = assay: Antimicrobial activity against Cryptococcus neoformans IM 042074 isolate at 6.25 ug/ml after 48 hrs; how it was run: as §1
Trichophyton rubrum [20] = assay: Antifungal activity against Trichophyton rubrum C110 after 48 hrs by broth microdilution technique; how it was run: as §4
Nannizzia gypsea = assay: Antifungal activity against Microsporum gypseum C115 after 48 hrs by broth microdilution technique; how it was run: as §4
[21] = system: Trichophyton mentagrophytes; assay: Antifungal activity against Trichophyton mentagrophytes ATCC 9972 after 48 hrs by broth microdilution technique; details: ATCC 9972, 48 h; how it was run: as §4
[22] = system: Trichophyton mentagrophytes; assay: Antifungal activity against Trichophyton mentagrophytes C539 isolate; details: read-out: MIC100
[23] = system: Trichophyton mentagrophytes; assay: Antifungal activity against Trichophyton mentagrophytes C943 isolate; details: read-out: MIC100
Trichophyton rubrum [24] = assay: Antifungal activity against Trichophyton rubrum C133 isolate; details: read-out: MIC100
Trichophyton rubrum [25] = assay: Antifungal activity against Trichophyton rubrum C137 isolate; details: read-out: MIC100
[26] = system: Trichophyton mentagrophytes; assay: Antifungal activity against Trichophyton mentagrophytes C131 isolate; details: read-out: MIC100
[27] = system: Trichophyton mentagrophytes; assay: Antifungal activity against Trichophyton mentagrophytes C364 isolate; details: read-out: MIC100
[28] = system: Trichophyton mentagrophytes; assay: Antifungal activity against Trichophyton mentagrophytes C132 isolate; details: read-out: MIC100
Trichophyton rubrum [29] = assay: Antifungal activity against Trichophyton rubrum C135 isolate; details: read-out: MIC100
Trichophyton rubrum [30] = assay: Antifungal activity against Trichophyton rubrum C136 isolate; details: read-out: MIC100

| SMILES | inhibition at 6.25 µg/mL (Candida parapsilosis) [%] | inhibition at 6.25 µg/mL (Pichia kudriavzevii) [%] | inhibition at 6.25 µg/mL (Cryptococcus neoformans [1]) [%] | inhibition at 6.25 µg/mL (Candida tropicalis) [%] | inhibition at 6.25 µg/mL (Cryptococcus neoformans [2]) [%] | inhibition at 6.25 µg/mL (Cryptococcus neoformans [3]) [%] | inhibition at 6.25 µg/mL (Cryptococcus neoformans [4]) [%] | inhibition at 6.25 µg/mL (Candida albicans [5]) [%] | inhibition at 6.25 µg/mL (Cryptococcus neoformans [6]) [%] | inhibition at 6.25 µg/mL (Candida albicans [7]) [%] | inhibition at 6.25 µg/mL (Cryptococcus neoformans [8]) [%] | inhibition at 6.25 µg/mL (Cryptococcus neoformans [9]) [%] | inhibition at 6.25 µg/mL (Candida albicans [10]) [%] | inhibition at 6.25 µg/mL (Cryptococcus neoformans [11]) [%] | MIC (Candida albicans [12]) [µg/mL] | MIC (Aspergillus flavus) [µg/mL] | MIC (Cryptococcus neoformans [13]) [µg/mL] | inhibition at 6.25 µg/mL (Nakaseomyces glabratus) [%] | inhibition at 6.25 µg/mL (Candida albicans [14]) [%] | inhibition at 6.25 µg/mL (Cryptococcus neoformans [15]) [%] | also measured |
| --- | --- | --- | --- | --- | --- | --- | --- | --- | --- | --- | --- | --- | --- | --- | --- | --- | --- | --- | --- | --- | --- |
| C[C@@H]1[C@H](O)[C@@H](C)/C=C/C=C/C=C/C=C/C=C/C=C/C=C/[C@H](O[C@@H]2O[C@H](C)[C@@H](O)[C@H](N)[C@@H]2O)C[C@@H]2O[C@](O)(C[C@@H](O)C[C@@H](O)[C@H](O)CC[C@@H](O)C[C@@H](O)CC(=O)O[C@H]1C)C[C@H](O)[C@H]2C(=O)O [AMPHOTERICIN B] | 100 | 100 | 100 | 100 | 100 | 100 | 100 | 100 | 100 | 100 | 100 | 100 | 100 | 100 | 1 (≈ 1.08 µM) | 0.5 (≈ 0.541 µM) | 0.25 (≈ 0.271 µM) | 100 | 100 | 100 | inhibition at 6.25 µg/mL (Cryptococcus neoformans [16]): 100%; inhibition at 6.25 µg/mL (Candida albicans [17]): 100%; MIC (Saccharomyces cerevisiae): 0.5 µg/mL (≈ 0.541 µM); MIC (Aspergillus fumigatus): 0.5 µg/mL (≈ 0.541 µM); inhibition at 6.25 µg/mL (Candida albicans [18]): 100%; MIC (Aspergillus niger): 0.5 µg/mL (≈ 0.541 µM); inhibition at 6.25 µg/mL (Cryptococcus neoformans [19]): 100% |
| CC(=O)N1CCN(c2ccc(OCC3COC(Cn4ccnc4)(c4ccc(Cl)cc4Cl)O3)cc2)CC1 (centres undefined) [KETOCONAZOLE] | 100 | 100 | 100 | 100 | 100 | 100 | 100 | 100 | 100 | 100 | 100 | 100 | 100 | 100 | 0.5 (≈ 0.941 µM) | 0.5 (≈ 0.941 µM) | 0.25 (≈ 0.47 µM) | 100 | 100 | 100 | MIC (Trichophyton rubrum [20]; read-out: MIC): 0.025 µg/mL (≈ 0.047 µM); MIC (Nannizzia gypsea): 0.05 µg/mL (≈ 0.0941 µM); MIC [21]: 0.025 µg/mL (≈ 0.047 µM); inhibition at 6.25 µg/mL (Cryptococcus neoformans [16]): 100%; inhibition at 6.25 µg/mL (Candida albicans [17]): 100%; MIC (Saccharomyces cerevisiae): 0.5 µg/mL (≈ 0.941 µM); MIC (Aspergillus fumigatus): 0.125 µg/mL (≈ 0.235 µM); inhibition at 6.25 µg/mL (Candida albicans [18]): 100%; MIC (Aspergillus niger): 0.25 µg/mL (≈ 0.47 µM); inhibition at 6.25 µg/mL (Cryptococcus neoformans [19]): 100% |
| CN(C/C=C/C#CC(C)(C)C)Cc1cccc2ccccc12 [TERBINAFINE] |  |  |  |  |  |  |  |  |  |  |  |  |  |  |  |  |  |  |  |  | MIC [22]: 0.006 µg/mL (≈ 0.0206 µM); MIC [23]: 0.006 µg/mL (≈ 0.0206 µM); MIC (Trichophyton rubrum [24]): 0.006 µg/mL (≈ 0.0206 µM); MIC (Trichophyton rubrum [25]): 0.012 µg/mL (≈ 0.0412 µM); MIC [26]: 0.006 µg/mL (≈ 0.0206 µM); MIC (Trichophyton rubrum [20]; read-out: MIC100): 0.01 µg/mL (≈ 0.0343 µM); MIC [27]: 0.006 µg/mL (≈ 0.0206 µM); MIC (Nannizzia gypsea): 0.04 µg/mL (≈ 0.137 µM); MIC [28]: 0.006 µg/mL (≈ 0.0206 µM); MIC [21]: 0.04 µg/mL (≈ 0.137 µM); MIC (Trichophyton rubrum [29]): 0.006 µg/mL (≈ 0.0206 µM); MIC (Trichophyton rubrum [30]): 0.006 µg/mL (≈ 0.0206 µM) |
